Source: ChEMBL document CHEMBL1142147, “Action of disinfectant quaternary ammonium compounds against Staphylococcus aureus” (2007)
Active and inactive are the calls of the source. No cut-off for these calls is given here.

Key:
Staphylococcus aureus [1] = experiment: Reduction of cell count in Staphylococcus aureus ATCC 6538 between 6 to 18 hrs exposure; assay type: functional; set-up: scale not given: the % may be the effect or the level left
How it was run: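 Cells pre-exposed 4 h at 35°C to 9 μg/ml biocide, neutralized, washed, and held in HEPES at 35°C. Samples taken at 0 to 48 h, serially diluted, plated on TSA, incubated 18 h at 37°C and counted as CFU/ml.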

Staphylococcus aureus [2] = experiment: Antibacterial activity against 10^8 CFU/ml Staphylococcus aureus ATCC 6538 after 48 hrs; assay type: functional; settings: ATCC 6538, 48 h
How it was run: (§1)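 Spots of 5 μl inoculum (10-fold dilutions, 1 × 10⁹ to 1 × 10⁵ CFU/ml in HEPES) applied in triplicate. Incubated at 35°C and read visually at 24 and 48 h. MIC taken as no growth or <10 colonies in every spot of the triplicate.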

Staphylococcus aureus [3] = experiment: Antibacterial activity against 10^9 CFU/ml Staphylococcus aureus ATCC 6538 after 48 hrs; assay type: functional; settings: ATCC 6538, 48 h; how it was run: as §1
Staphylococcus aureus [4] = experiment: Induction of membrane collapse in Staphylococcus aureus ATCC 6538 at 12 ug/ml; assay type: functional, organism-based
How it was run: (§2)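 Cells (final 2 × 10⁹ CFU/ml) exposed to 4.5 to 18 μg/ml biocide or HEPES at 25°C, shaken. Samples filtered (0.45 μm) at timed points up to 240 min. K⁺ measured by flame emission at 766.5 nm and 260-nm material by A260. Each expressed as percent of the maximal pool (cetrimide 1 mM; TCA extraction). Mean % leakage at 30 min plotted against concentration.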

Staphylococcus aureus [5] = experiment: Antibacterial activity against 10^6 CFU/ml Staphylococcus aureus ATCC 6538 after 48 hrs; assay type: functional; settings: ATCC 6538, 48 h; how it was run: as §1
Staphylococcus aureus [6] = experiment: Antibacterial activity against 10^5 CFU/ml Staphylococcus aureus ATCC 6538 after 48 hrs; assay type: functional; settings: ATCC 6538, 48 h; how it was run: as §1
Staphylococcus aureus [7] = experiment: Loss of membrane integrity in Staphylococcus aureus ATCC 6538 at above 4.5 ug/ml; assay type: functional, organism-based; how it was run: as §2
Staphylococcus aureus [8] = experiment: Induction of autolysis in Staphylococcus aureus ATCC 6538 at 9 ug/ml; assay type: functional, organism-based
How it was run: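 Washed cells (final 2 × 10⁹ CFU/ml) held with biocide at 9 μg/ml in HEPES at 35°C for 4 h, shaken. Then neutralized with lecithin/Tween 80, washed, and resuspended in HEPES at 35°C. Filtrates (0.45 μm) taken at 0, 2, 4, 18, 22 and 24 h and read at A260. Autolysis taken as 260-nm leakage above the TCA-extractable pool.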

Staphylococcus aureus [9] = experiment: Intracellular coagulation in Staphylococcus aureus ATCC 6538 at tested concentrations 4.5, 9, 12 and 15 ug/ml; assay type: functional, organism-based
Staphylococcus aureus [10] = experiment: Antibacterial activity against 10^7 CFU/ml Staphylococcus aureus ATCC 6538 after 48 hrs; assay type: functional; settings: ATCC 6538, 48 h; how it was run: as §1

## CCCCCCCCCC[N+](C)(C)CCCCCCCCCC.[Cl-] [DIDECYLDIMETHYLAMMONIUM CHLORIDE]
Staphylococcus aureus [1]
  Activity: 90%
Staphylococcus aureus [2]
  MIC: 0.6 µg/mL
Staphylococcus aureus [3]
  MIC: 1.6 µg/mL
Staphylococcus aureus [4]
  Activity: Active
Staphylococcus aureus [5]
  MIC: 0.4 µg/mL
Staphylococcus aureus [6]
  MIC: 0.4 µg/mL
Staphylococcus aureus [7]
  Activity: Active
Staphylococcus aureus [8]
  Activity: Active
Staphylococcus aureus [9]
  Activity: inactive
Staphylococcus aureus [10]
  MIC: 0.4 µg/mL
